Experimental data from ChEMBL document CHEMBL1135632, “Synthesis and investigation of conformationally restricted analogues of lavendustin A as cytotoxic inhibitors of tubulin polymerization” (J Med Chem, 2002).

How the values were obtained:
Homo sapiens [1] = organism: Homo sapiens; experiment: Cytotoxicity against breast MDA-MB-435; assay type: functional
Outline: (§1)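 NCI human cancer cell line screen. Compounds were tested from 10^-4 to 10^-8 M, and GI50 was taken as the concentration giving 50% growth inhibition. Agents whose mean graph midpoint across about 55 lines was 10 μM or less on the first determination were assayed a second time, with standard deviations calculated. Agents above 10 μM were not evaluated further.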

Tubulin = Tubulin (Bos taurus, UniProt Q6B856+Q862L2+Q862F3); experiment: Inhibition of tubulin polymerization at concentration 10 uM; assay type: functional
Homo sapiens [2] = organism: Homo sapiens; experiment: Cytotoxicity against prostate DU-145; assay type: functional; details: DU-145, Prostate gland; outline: as §1
Homo sapiens [3] = organism: Homo sapiens; experiment: Cytotoxicity against ovarian OVCAR-3; assay type: functional; outline: as §1
[4] = (§2) Cytotoxicity against leukemia CCRF-CEM; assay type: functional; details: Homo sapiens; outline: as §1
Homo sapiens [5] = organism: Homo sapiens; experiment: Cytotoxicity against CNS SF-539; assay type: functional; details: CNSSF-539; outline: as §1
Homo sapiens [6] = organism: Homo sapiens; experiment: Cytotoxicity against colon HCT116; assay type: functional; details: HCT-116; outline: as §1
Homo sapiens [7] = organism: Homo sapiens; experiment: Cytotoxicity against renal SN12C; assay type: functional; outline: as §1
Homo sapiens [8] = organism: Homo sapiens; experiment: Cytotoxicity against melanoma UACC-62; assay type: functional; outline: as §1
Homo sapiens [9] = organism: Homo sapiens; experiment: Cytotoxicity against lung HOP-62; assay type: functional; outline: as §1
[10] = as §2; assay type: cell-based; details: human, CCRF-CEM leukemia cells
Tubulin (Bos taurus) = experiment: Inhibition of tubulin polymerization at concentration 10 uM

Which GI50 (Homo sapiens [1]) does the source give for `Oc1ccc(O)c(CNc2ccc(O)c(/C=C\CCc3ccccc3)c2)c1` here?
Its GI50 is 17.1 µM.

And the IC50 (Tubulin)?
The IC50 was 3.7 µM.

What about the GI50 (Homo sapiens [2]) of the same molecule?
Its GI50 is 34 µM.

What about the GI50 (Homo sapiens [3]) of the same molecule?
The GI50 was 21.9 µM.

What about the GI50 [4] of the same molecule?
Its GI50 is 0.7 µM.

And the GI50 (Homo sapiens [5])?
The GI50 was 11.6 µM.

What about the GI50 (Homo sapiens [6]) of the same molecule?
Its GI50 is 19.3 µM.

And the GI50 (Homo sapiens [7])?
The GI50 was 17.8 µM.

What about the GI50 (Homo sapiens [8]) of the same molecule?
Its GI50 is 15.9 µM.

What about the GI50 (Homo sapiens [9]) of the same molecule?
Its GI50 is 20.5 µM.

With `O=C1c2c(O)ccc(NCc3cc(O)ccc3O)c2CN1CCc1ccccc1` as the molecule, how does the GI50 (Homo sapiens [1]) read?
The GI50 was 14.8 µM.

What about the IC50 (Tubulin) of the same molecule?
The IC50 was 7.4 µM.

And the GI50 (Homo sapiens [2])?
The GI50 was 14.5 µM.

And the GI50 (Homo sapiens [3])?
Its GI50 is 6.2 µM.

And the GI50 [4]?
Its GI50 is 2.3 µM.

What about the GI50 (Homo sapiens [5]) of the same molecule?
The GI50 was 23.1 µM.

And the GI50 (Homo sapiens [6])?
The GI50 was 19.9 µM.

What about the GI50 (Homo sapiens [7]) of the same molecule?
The GI50 was 12.9 µM.

And the GI50 (Homo sapiens [8])?
Its GI50 is 10.1 µM.

What about the GI50 (Homo sapiens [9]) of the same molecule?
The GI50 was 26.8 µM.

For `O=c1oc2ccc(NCc3cc(O)ccc3O)cc2c(=O)n1CCc1ccc(F)cc1`, which GI50 (Homo sapiens [1]) is on record?
The GI50 was 4.9 µM.

What about the IC50 (Tubulin) of the same molecule?
The IC50 was 6.8 µM.

And the GI50 (Homo sapiens [2])?
Its GI50 is 17.7 µM.

And the GI50 (Homo sapiens [3])?
The GI50 was 2.8 µM.

And the GI50 [4]?
The GI50 was 0.78 µM.

What about the GI50 (Homo sapiens [5]) of the same molecule?
Its GI50 is 5.1 µM.

What about the GI50 (Homo sapiens [6]) of the same molecule?
Its GI50 is 4.2 µM.

What about the GI50 (Homo sapiens [7]) of the same molecule?
Its GI50 is 6.6 µM.

What about the GI50 (Homo sapiens [8]) of the same molecule?
The GI50 was 7 µM.

What about the GI50 (Homo sapiens [9]) of the same molecule?
Its GI50 is 17.2 µM.

With `O=C(NCCc1ccc(F)cc1)c1cc(NCc2cc(O)ccc2O)ccc1O` as the molecule, how does the GI50 (Homo sapiens [1]) read?
The GI50 was 0.047 µM.

What about the IC50 (Tubulin) of the same molecule?
The IC50 was 4 µM.

What about the GI50 (Homo sapiens [2]) of the same molecule?
Its GI50 is 0.27 µM.

And the GI50 (Homo sapiens [3])?
Its GI50 is 0.15 µM.

What about the GI50 [4] of the same molecule?
Its GI50 is 0.22 µM.

And the GI50 (Homo sapiens [5])?
Its GI50 is 0.32 µM.

And the GI50 (Homo sapiens [6])?
Its GI50 is 0.33 µM.

What about the GI50 (Homo sapiens [7]) of the same molecule?
The GI50 was 0.58 µM.

What about the GI50 (Homo sapiens [8]) of the same molecule?
The GI50 was 0.41 µM.

What about the GI50 (Homo sapiens [9]) of the same molecule?
Its GI50 is 0.28 µM.

What does the source list for `COc1ccc(NCc2cc(O)ccc2O)c2c1C(=O)N(CCc1ccc(F)cc1)C2`?
GI50 (Homo sapiens [1]): 14 µM; IC50 (Tubulin): 5.9 µM; GI50 (Homo sapiens [2]): 16.1 µM; GI50 (Homo sapiens [3]): 8.4 µM; GI50 [4]: 3.4 µM; GI50 (Homo sapiens [5]): 14.4 µM; GI50 (Homo sapiens [6]): 20.4 µM; GI50 (Homo sapiens [7]): 20.4 µM; GI50 (Homo sapiens [8]): 19.1 µM; GI50 (Homo sapiens [9]): 31.4 µM

For `O=c1oc2ccc(NCc3cc(O)ccc3O)cc2c(=O)n1CCc1ccccc1`, which GI50 (Homo sapiens [1]) is on record?
Its GI50 is 5.6 µM.

What about the IC50 (Tubulin) of the same molecule?
Its IC50 is 8.3 µM.

And the GI50 (Homo sapiens [2])?
Its GI50 is 15.3 µM.

And the GI50 (Homo sapiens [3])?
Its GI50 is 3.6 µM.

What about the GI50 [10] of the same molecule?
The GI50 was 1.3 µM.

What about the GI50 (Homo sapiens [5]) of the same molecule?
Its GI50 is 8.9 µM.

What about the GI50 (Homo sapiens [6]) of the same molecule?
The GI50 was 4.6 µM.

What about the GI50 (Homo sapiens [7]) of the same molecule?
Its GI50 is 9.6 µM.

And the GI50 (Homo sapiens [8])?
The GI50 was 6 µM.

What about the GI50 (Homo sapiens [9]) of the same molecule?
Its GI50 is 21.4 µM.

With `CCCCCCNC(=O)c1cc(NCc2cc(O)ccc2O)ccc1O` as the molecule, how does the GI50 (Homo sapiens [1]) read?
The GI50 was 15 µM.

And the IC50 (Tubulin)?
The IC50 was 3.6 µM.

And the GI50 (Homo sapiens [2])?
The GI50 was 15 µM.

And the GI50 (Homo sapiens [3])?
Its GI50 is 4 µM.

What about the GI50 [4] of the same molecule?
Its GI50 is 0.56 µM.

And the GI50 (Homo sapiens [5])?
Its GI50 is 2.3 µM.

What about the GI50 (Homo sapiens [6]) of the same molecule?
Its GI50 is 17 µM.

And the GI50 (Homo sapiens [7])?
The GI50 was 6.1 µM.

And the GI50 (Homo sapiens [8])?
Its GI50 is 12 µM.

What about the GI50 (Homo sapiens [9]) of the same molecule?
Its GI50 is 19 µM.

Which results are given for `O=C(NCCc1ccccc1)c1cc(NCc2cc(O)ccc2O)ccc1O`?
GI50 (Homo sapiens [1]): 19 µM; IC50 (Tubulin): 3.6 µM; GI50 (Homo sapiens [2]): 16 µM; GI50 (Homo sapiens [3]): 7.7 µM; GI50 [4]: 2.7 µM; GI50 (Homo sapiens [5]): 17 µM; GI50 (Homo sapiens [6]): 18 µM; GI50 (Homo sapiens [7]): 18 µM; GI50 (Homo sapiens [8]): 14 µM; GI50 (Homo sapiens [9]): 20 µM

Which results are given for `O=C1c2c(O)ccc(NCc3cc(O)ccc3O)c2CN1CCc1ccc(F)cc1`?
GI50 (Homo sapiens [1]): 15.6 µM; IC50 (Tubulin): 5.9 µM; GI50 (Homo sapiens [2]): 24.6 µM; GI50 (Homo sapiens [3]): 8.8 µM; GI50 [4]: 1.8 µM; GI50 (Homo sapiens [5]): 14.4 µM; GI50 (Homo sapiens [6]): 18.7 µM; GI50 (Homo sapiens [7]): 16 µM; GI50 (Homo sapiens [8]): 13.3 µM; GI50 (Homo sapiens [9]): 19.6 µM

With `COc1ccc(NCc2cc(O)ccc2O)c2c1C(=O)N(CCc1ccccc1)C2` as the molecule, how does the IC50 (Tubulin (Bos taurus)) read?
Its IC50 is 9.5 µM.

For `CCCCCCn1c(=O)oc2ccc(NCc3cc(O)ccc3O)cc2c1=O`, which GI50 (Homo sapiens [1]) is on record?
The GI50 was 3.9 µM.

And the IC50 (Tubulin)?
Its IC50 is 6 µM.

What about the GI50 (Homo sapiens [2]) of the same molecule?
Its GI50 is 13.8 µM.

And the GI50 (Homo sapiens [3])?
The GI50 was 1.7 µM.

What about the GI50 [4] of the same molecule?
Its GI50 is 0.27 µM.

What about the GI50 (Homo sapiens [5]) of the same molecule?
Its GI50 is 2.4 µM.

What about the GI50 (Homo sapiens [6]) of the same molecule?
The GI50 was 3.2 µM.

And the GI50 (Homo sapiens [7])?
The GI50 was 4.2 µM.

What about the GI50 (Homo sapiens [8]) of the same molecule?
The GI50 was 3.2 µM.

What about the GI50 (Homo sapiens [9]) of the same molecule?
Its GI50 is 14.8 µM.

With `Oc1ccc(O)c(CNc2ccc(O)c(/C=C/CCc3ccccc3)c2)c1` as the molecule, how does the GI50 (Homo sapiens [1]) read?
Its GI50 is 5.7 µM.

And the IC50 (Tubulin)?
Its IC50 is 7.2 µM.

And the GI50 (Homo sapiens [2])?
Its GI50 is 18.7 µM.

And the GI50 (Homo sapiens [3])?
The GI50 was 20.4 µM.

What about the GI50 [4] of the same molecule?
The GI50 was 1.1 µM.

What about the GI50 (Homo sapiens [5]) of the same molecule?
The GI50 was 16.3 µM.

And the GI50 (Homo sapiens [6])?
Its GI50 is 30.4 µM.

What about the GI50 (Homo sapiens [7]) of the same molecule?
Its GI50 is 21.4 µM.

And the GI50 (Homo sapiens [8])?
Its GI50 is 18 µM.

What about the GI50 (Homo sapiens [9]) of the same molecule?
Its GI50 is 35.4 µM.
